Data reported in ChEMBL document CHEMBL1143720, “Vasorelaxant activity of diterpenes from Croton zambesicus and synthetic trachylobanes and their structure-activity relationships” (J Nat Prod, 2007).

Key:
Aorta [1] = assay: Vasorelaxant activity against KCl-induced contraction in Wistar rat aorta; format: functional, tissue-based
Outline: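 Endothelium-intact aortic rings in physiological solution at 37 °C, gassed with 95% O2/5% CO2 and equilibrated 60 min. Compound added cumulatively (10^-6 to 10^-4 M; 0.3–3 or 0.3–10 µg/mL by solubility) on the plateau of 100 mM KCl depolarizing contraction. Response taken as % of initial KCl contraction. IC50 from sigmoidal fit, 95% CI, 3–6 determinations.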

Aorta [2] = assay: Vasorelaxant activity against KCl-induced contraction in Wistar rat aorta at 10 ug/ml; format: functional; set-up: scale not given: the % may be the effect or the level left
Outline: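 Rat aortic rings at 37 °C, gassed with 95% O2/5% CO2 and equilibrated 60 min; first contraction with 100 mM KCl depolarizing solution. After washing, rings were preincubated 30 min with compound at 10 µg/mL (max 3 µg/mL if poorly soluble; DMSO ≤0.1% in bath) and KCl contraction repeated. Inhibition versus the control contraction after 40 min incubation; mean ± SEM of n.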

HeLa = assay: Cytotoxicity against human HeLa cells by MTT method; format: cell-based
Outline: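 HeLa human cervix carcinoma cells; viability by MTT colorimetric assay. Absorbance expressed as percent of control, with camptothecin as positive control. IC50 given as mean ± SEM.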

Q: C[C@@]1(C(O)CO)CC[C@@H]2C(O)(C1)C(O)C[C@H]1[C@@]2(C)CC[C@H](O)[C@]1(C)CO (some centres not stated) was tested. Which IC50 (Aorta [1]) did it give?
A: > 80 µM

Q: How did the Activity (Aorta [2]) turn out when C[C@]12CCC(=O)[C@@](C)(CO)[C@@H]1CC[C@]13C(=O)C4[C@@H](C[C@@H]12)[C@]4(C)C3=O was run?
A: 93.1%

Q: Which IC50 (HeLa) does the source give for CC(C)(C)[Si](C)(C)O[C@@]12CC[C@@]3(C)[C@@H](CC[C@]45C(=O)C6[C@@H](C[C@@H]43)[C@@]6(C)C5=O)[C@]1(C)C2 here?
A: > 150 µM

Q: How did the IC50 (HeLa) turn out when C=C1[C@H]2CC[C@@]34C(=O)C5[C@H](C[C@H]3[C@]2(C)CC[C@@H]1Cl)[C@]5(C)C4=O was run?
A: > 150 µM

Q: And the IC50 (Aorta [1])?
A: 9.75 µM

Q: And the Activity (Aorta [2])?
A: 28.5%

Q: For CC1(C)CCC[C@]2(C)[C@@H]1CC[C@@]13C(=O)C4[C@H](C[C@@H]21)[C@]4(C)[C@H]3O, which IC50 (HeLa) is on record?
A: 138 µM

Q: What about the IC50 (Aorta [1]) of the same molecule?
A: 4.65 µM

Q: What about the Activity (Aorta [2]) of the same molecule?
A: 17.9%

Q: What does the source list for C=C1[C@H]2CC[C@@]34C(=O)C5[C@H](C[C@H]3[C@]2(C)CC[C@@H]1Br)[C@]5(C)C4=O?
A: IC50 (HeLa): > 150 µM; Activity (Aorta [2]): 65.5%

Q: Which IC50 (HeLa) does the source give for CC1(C)CCC[C@]2(C)[C@H]3CC[C@]4(C)CC(=O)[C@]3(CC[C@@H]12)[C@H]4O here?
A: 153 µM

Q: What about the Activity (Aorta [2]) of the same molecule?
A: 40.7%

Q: Which IC50 (HeLa) does the source give for CC1(C)[C@H]2CC[C@@]34CC5[C@H](C[C@H]3[C@]2(C)CC[C@@H]1O)[C@]5(C)C4 here?
A: 25.3 µM

Q: What about the IC50 (Aorta [1]) of the same molecule?
A: > 80 µM

Q: What about the Activity (Aorta [2]) of the same molecule?
A: 67.3%

Q: Which IC50 (HeLa) does the source give for C=C1[C@H]2CC[C@@]34C(=O)C5[C@H](C[C@H]3[C@]2(C)CC[C@@H]1O)[C@]5(C)C4=O here?
A: > 150 µM

Q: And the Activity (Aorta [2])?
A: 83.9%

Q: C[C@@]12CC[C@H](O)[C@](C)(CO)[C@H]1CC[C@@]13CC4[C@H](C[C@H]12)[C@]4(C)C3 was tested. Which IC50 (HeLa) did it give?
A: 64 µM

Q: And the IC50 (Aorta [1])?
A: > 80 µM

Q: Which results are given for C=C1C[C@]23CC[C@H]4C(C)(C)C(=O)CC[C@]4(C)[C@H]2C[C@@H]1CC3=O?
A: IC50 (HeLa): > 150 µM; Activity (Aorta [2]): 60.6%

Q: Which results are given for CO[C@]1(C)[C@@H](Br)CC[C@@]2(C)[C@@H]3C[C@H]4C5C(=O)[C@@]3(CC[C@@H]21)C(=O)[C@]54C?
A: IC50 (HeLa): > 150 µM; IC50 (Aorta [1]): 12.3 µM; Activity (Aorta [2]): 33%

Q: How did the IC50 (HeLa) turn out when CC[C@@]1(O)C(=O)OCc2c1cc1n(c2=O)Cc2cc3ccccc3nc2-1 [CAMPTOTHECIN] was run?
A: 0.5 µM

Q: C=C1CCC[C@]2(C)[C@@H]1CC[C@@]13C(=O)C4[C@H](C[C@H]12)[C@]4(C)C3=O was tested. Which IC50 (HeLa) did it give?
A: 128 µM

Q: And the IC50 (Aorta [1])?
A: 3.5 µM

Q: And the Activity (Aorta [2])?
A: 9.2%

Q: What does the source list for CC1(C)CCC[C@]2(C)[C@H]3C[C@@H]4C5C(=O)[C@]3(CC[C@@H]12)[C@@H](O)[C@]54C?
A: IC50 (HeLa): > 150 µM; IC50 (Aorta [1]): 9.1 µM; Activity (Aorta [2]): 22.1%

Q: CC1(C)C(=O)CC[C@@]2(C)[C@@H]3C[C@@H]4[C@@H]5C[C@@]3(CC[C@@H]12)C[C@@]45C was tested. Which IC50 (HeLa) did it give?
A: 33.5 µM

Q: What about the IC50 (Aorta [1]) of the same molecule?
A: > 80 µM

Q: What about the Activity (Aorta [2]) of the same molecule?
A: 65.6%

Q: With C[C@@H]1C(=O)[C@]23CC[C@H]4C(C)(C)C(=O)CC[C@]4(C)[C@H]2C[C@@H]1CC3=O as the molecule, how does the IC50 (HeLa) read?
A: > 150 µM

Q: What about the Activity (Aorta [2]) of the same molecule?
A: 87.9%

Q: For CC1(C)C(=O)CC[C@]2(C)[C@@H]1CC[C@@]13C(=O)C4[C@H](C[C@H]12)[C@]4(C)C3=O, which IC50 (HeLa) is on record?
A: > 150 µM

Q: What about the Activity (Aorta [2]) of the same molecule?
A: 84.4%

Q: Which results are given for C[C@@]12CCC(=O)[C@](C)(CBr)[C@H]1CC[C@@]13C(=O)C4[C@H](C[C@H]12)[C@]4(C)C3=O?
A: IC50 (HeLa): > 150 µM; Activity (Aorta [2]): 71.8%

Q: Which results are given for CC1(C)[C@H](O)CC[C@]2(C)[C@@H]1CC[C@@]13C(=O)C4[C@H](C[C@@H]21)[C@]4(C)[C@H]3O?
A: IC50 (HeLa): > 150 µM; Activity (Aorta [2]): 90.3%

Q: With CC1(C)CCC[C@]2(C)[C@@H]1CC[C@@]13[C@H](O)C[C@](C)(CC[C@@H]21)[C@H]3O as the molecule, how does the IC50 (HeLa) read?
A: > 150 µM

Q: And the Activity (Aorta [2])?
A: 52.2%

Q: What does the source list for C[C@@H]1C[C@@H](O)[C@H]2[C@@](C)(CO)CCC[C@]2(C)[C@@]1(O)CCc1ccoc1 [MARRUBENOL]?
A: IC50 (Aorta [1]): 10 µM; Activity (Aorta [2]): 7.9%

Q: CC1(C)C(=O)CC[C@]2(C)[C@@H]1CC[C@@]13C(=O)C4[C@H](C[C@@H]21)[C@]4(C)[C@H]3O was tested. Which IC50 (HeLa) did it give?
A: > 150 µM

Q: And the Activity (Aorta [2])?
A: 92.7%

Q: How did the IC50 (HeLa) turn out when CC1(C)CCC[C@]2(C)[C@@H]1CC[C@@]13[C@H](O)C4[C@H](C[C@@H]21)[C@]4(C)[C@H]3O was run?
A: > 150 µM

Q: What about the Activity (Aorta [2]) of the same molecule?
A: 73.4%

Q: Which results are given for C=C[C@@]1(C)CC[C@H]2C(=CC[C@H]3C(C)(C)[C@@H](O)CC[C@]23C)C1 [ISOPIMARANE]?
A: IC50 (HeLa): 87.8 µM; IC50 (Aorta [1]): 46.2 µM; Activity (Aorta [2]): 54.6%

Q: For CC1(C)CCC[C@]2(C)[C@H]3C[C@@H]4C5C(=O)[C@]3(CC[C@@H]12)[C@H](I)[C@]54C, which IC50 (HeLa) is on record?
A: 150 µM

Q: And the Activity (Aorta [2])?
A: 37.4%

Q: Which IC50 (HeLa) does the source give for C[C@@]12CCC(=O)[C@](C)(CO)[C@H]1CC[C@@]13CC4[C@H](C[C@H]12)[C@]4(C)C3 here?
A: 40.4 µM

Q: What about the IC50 (Aorta [1]) of the same molecule?
A: 6.3 µM

Q: What about the Activity (Aorta [2]) of the same molecule?
A: 17%

Q: For CC1(C)C(=O)CC[C@]2(C)[C@H]3C[C@@H]4C5C(=O)[C@]3(CC[C@@H]12)[C@@H](O)[C@]54C, which IC50 (HeLa) is on record?
A: > 150 µM

Q: What about the Activity (Aorta [2]) of the same molecule?
A: 90%

Q: Which IC50 (HeLa) does the source give for CC1(C)C(=O)CC[C@]2(C)[C@H]3C[C@@H]4C5C(=O)[C@]3(CC[C@@H]12)[C@H](I)[C@]54C here?
A: > 150 µM

Q: And the Activity (Aorta [2])?
A: 95.7%

Q: How did the IC50 (HeLa) turn out when C/C(=C\CO)CCC[C@H](C)CCC[C@H](C)CCCC(C)C [TRANS-PHYTOL] was run?
A: 46.6 µM

Q: What about the IC50 (Aorta [1]) of the same molecule?
A: > 80 µM

Q: And the Activity (Aorta [2])?
A: 81.4%

Q: For CC1(C)C(=O)CC[C@@]2(C)[C@H]1CC[C@]13C(=O)C4[C@@H](C[C@@H]12)[C@]4(C)C3=O, which IC50 (HeLa) is on record?
A: > 150 µM

Q: What about the Activity (Aorta [2]) of the same molecule?
A: 91.4%

Q: Which IC50 (HeLa) does the source give for CC1(C)CCC[C@]2(C)[C@@H]1CC[C@@]13C(=O)C4[C@H](C[C@H]12)[C@]4(C)C3=O here?
A: 118 µM

Q: What about the IC50 (Aorta [1]) of the same molecule?
A: 5.8 µM

Q: And the Activity (Aorta [2])?
A: 14.5%

Q: How did the IC50 (HeLa) turn out when CC1=CCC[C@]2(C)[C@@H]1CC[C@@]13C(=O)C4[C@H](C[C@H]12)[C@]4(C)C3=O was run?
A: 125 µM
